Reference: paper PMC4535927 (Angewandte Chemie (International ed. in English), 2015)
Entries after “also recorded” stand apart in the source; their conditions may differ.

Experiments:
[1] = system: NIH3T3 HRas^G12V tumors; assay: Tumors induced by NIH3T3 HRas G12V cells in nu/nu mice; assay type: in vivo
Method in brief: (§1)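 Immunodeficient nu/nu mice were injected with NIH3T3 fibroblasts transformed by RET C634Y or by HRas G12V (Ras control). Before tumors appeared, mice received test compound orally at 1.0, 3.0 or 10.0 mg/kg/day or were left untreated. Tumor formation was scored. Tumor tissue was analysed for RET and VEGFR2 phosphorylation and for MAPK and mTOR signaling.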

[2] = biological target: T1, VEGFR2 (Homo sapiens, UniProt P35968); assay: VEGFR2 kinase microfluidics separation based assay; assay type: biochemical; settings: read-out: IC50, VEGFR2; [ATP] = 190 μM
T1 sequence (P35968 20-1356): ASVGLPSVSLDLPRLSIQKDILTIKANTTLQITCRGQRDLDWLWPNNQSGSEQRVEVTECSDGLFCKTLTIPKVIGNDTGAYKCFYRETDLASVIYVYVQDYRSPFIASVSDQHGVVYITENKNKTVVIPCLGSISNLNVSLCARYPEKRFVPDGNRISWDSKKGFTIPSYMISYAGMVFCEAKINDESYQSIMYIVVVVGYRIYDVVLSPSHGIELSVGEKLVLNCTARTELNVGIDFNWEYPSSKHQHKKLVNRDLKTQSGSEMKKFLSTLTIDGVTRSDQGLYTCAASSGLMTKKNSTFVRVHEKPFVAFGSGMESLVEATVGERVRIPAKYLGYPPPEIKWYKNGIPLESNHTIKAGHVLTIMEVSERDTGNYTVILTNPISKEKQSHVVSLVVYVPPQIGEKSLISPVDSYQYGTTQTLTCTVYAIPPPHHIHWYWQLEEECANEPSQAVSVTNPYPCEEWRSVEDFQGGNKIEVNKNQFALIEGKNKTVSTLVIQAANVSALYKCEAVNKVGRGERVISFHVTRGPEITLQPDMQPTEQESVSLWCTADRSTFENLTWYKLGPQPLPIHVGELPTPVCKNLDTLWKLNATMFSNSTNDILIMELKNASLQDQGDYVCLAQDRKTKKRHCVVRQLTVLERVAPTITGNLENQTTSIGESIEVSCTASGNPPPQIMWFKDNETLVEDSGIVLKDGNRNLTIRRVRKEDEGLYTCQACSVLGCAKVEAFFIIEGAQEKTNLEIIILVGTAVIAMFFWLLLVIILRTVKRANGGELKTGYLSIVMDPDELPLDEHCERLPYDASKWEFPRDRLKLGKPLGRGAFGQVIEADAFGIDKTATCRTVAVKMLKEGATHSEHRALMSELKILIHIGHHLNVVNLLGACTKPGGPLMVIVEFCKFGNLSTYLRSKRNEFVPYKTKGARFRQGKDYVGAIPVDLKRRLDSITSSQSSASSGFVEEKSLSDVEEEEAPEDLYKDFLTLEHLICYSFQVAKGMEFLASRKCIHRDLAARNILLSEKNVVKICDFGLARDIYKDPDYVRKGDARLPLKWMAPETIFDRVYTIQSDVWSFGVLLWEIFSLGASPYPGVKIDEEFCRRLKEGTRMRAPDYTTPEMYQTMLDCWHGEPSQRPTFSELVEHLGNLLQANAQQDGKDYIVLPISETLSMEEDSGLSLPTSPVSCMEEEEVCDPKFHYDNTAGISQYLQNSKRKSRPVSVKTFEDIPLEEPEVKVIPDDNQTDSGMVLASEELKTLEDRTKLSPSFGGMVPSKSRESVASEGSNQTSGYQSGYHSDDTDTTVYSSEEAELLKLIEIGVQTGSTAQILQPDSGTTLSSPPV

[3] = biological target: RET (Homo sapiens, UniProt P07949); assay: RET kinase microfluidics separation based assay; assay type: biochemical; settings: read-out: IC50, RET; [ATP] = 190 μM; means of at least three experiments
Sequence of RET (P07949 29-1114): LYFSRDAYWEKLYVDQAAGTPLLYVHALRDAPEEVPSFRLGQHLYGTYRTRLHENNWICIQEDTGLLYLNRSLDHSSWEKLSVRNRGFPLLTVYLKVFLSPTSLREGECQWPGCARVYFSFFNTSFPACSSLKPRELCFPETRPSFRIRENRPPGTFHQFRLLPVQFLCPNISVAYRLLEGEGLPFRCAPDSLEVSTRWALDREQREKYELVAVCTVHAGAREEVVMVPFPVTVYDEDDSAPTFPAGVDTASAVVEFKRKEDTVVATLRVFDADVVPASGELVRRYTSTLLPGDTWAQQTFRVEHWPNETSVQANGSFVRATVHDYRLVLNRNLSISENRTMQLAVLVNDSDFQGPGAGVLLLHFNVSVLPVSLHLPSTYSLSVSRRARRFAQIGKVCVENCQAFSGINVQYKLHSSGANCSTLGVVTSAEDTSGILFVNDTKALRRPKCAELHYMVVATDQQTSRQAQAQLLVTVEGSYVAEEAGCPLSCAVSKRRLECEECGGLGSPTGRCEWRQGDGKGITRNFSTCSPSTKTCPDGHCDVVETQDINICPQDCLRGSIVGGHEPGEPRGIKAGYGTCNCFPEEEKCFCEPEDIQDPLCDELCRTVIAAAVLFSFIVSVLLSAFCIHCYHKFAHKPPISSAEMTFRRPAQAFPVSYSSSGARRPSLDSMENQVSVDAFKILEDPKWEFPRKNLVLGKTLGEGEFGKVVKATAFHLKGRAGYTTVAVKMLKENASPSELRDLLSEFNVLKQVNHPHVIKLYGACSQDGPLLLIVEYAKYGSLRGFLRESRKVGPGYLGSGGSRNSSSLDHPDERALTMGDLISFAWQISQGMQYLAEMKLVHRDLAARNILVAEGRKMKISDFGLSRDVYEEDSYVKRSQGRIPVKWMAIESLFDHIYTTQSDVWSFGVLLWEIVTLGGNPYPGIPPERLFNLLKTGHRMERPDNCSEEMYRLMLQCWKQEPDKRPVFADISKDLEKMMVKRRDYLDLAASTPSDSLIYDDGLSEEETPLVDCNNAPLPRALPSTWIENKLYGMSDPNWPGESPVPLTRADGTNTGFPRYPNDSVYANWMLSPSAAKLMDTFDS
Method in brief: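 Recombinant RET activity measured by a microfluidic separation-based kinase assay at [ATP] 190 µM. IC50 values are means of at least three independent experiments.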

[4] = Pharmacokinetic properties; settings: in vivo
[5] = system: parental NIH3T3 cells; assay: Growth of parental NIH3T3 cells; assay type: cell-based; settings: up to 100.0 nM
[6] = system: RET oncoproteins; assay: Cell-based phosphorylation of all tested RET oncoproteins; settings: 1.0 nM
[7] = system: NIH3T3 RET^C634Y tumors; assay: Tumors induced by NIH3T3 RET C634Y cells in nu/nu mice; assay type: in vivo
Method in brief: as §1

[8] = system: NIH3T3 RET^C634Y cells; assay: In vitro cell proliferation of NIH3T3 RET C634Y; assay type: cell-based; settings: read-out: IC50, cell proliferation
[9] = biological target: T1, VEGFR2; assay: VEGFA-induced VEGFR2 phosphorylation in transfected HEK293 cells; assay type: cell-based; settings: 1.0 nM
[10] = biological target: RET^V804L (Homo sapiens, UniProt P07949, V804L); assay: Cell-based RET inhibition, RET V804L
Sequence of RET^V804L (P07949 29-1114 V804L): as the sequence (P07949 29-1114) above, with V776L counted along it

[11] = biological target: T2, RET^V804M (Homo sapiens, UniProt P07949, V804M); assay: Cell-based RET inhibition, RET V804M
T2 sequence (P07949 29-1114 V804M): as the sequence (P07949 29-1114) above, with V776M counted along it

[12] = biological target: T2, RET^V804M; assay: RET V804M kinase microfluidics separation based assay; assay type: biochemical; settings: read-out: IC50, RET^V804M; [ATP] = 190 μM
[13] = biological target: RET^C634R (Homo sapiens, UniProt P07949, C634R); assay: Cell-based RET inhibition, oncogenic RET C634R; settings: compared with predecessor compounds 1, 2 and 3a
Sequence of RET^C634R (P07949 29-1114 C634R): as the sequence (P07949 29-1114) above, with C606R counted along it

[14] = One-week tolerability in mice; assay type: in vivo; settings: increased linearly with dose, doses up to 100.0 mg/kg
[15] = biological target: RET^C634Y (Homo sapiens, UniProt P07949, C634Y); assay: RET C634Y tyrosine phosphorylation in NIH3T3 fibroblasts; assay type: cell-based
Sequence of RET^C634Y (P07949 29-1114 C634Y): as the sequence (P07949 29-1114) above, with C606Y counted along it

[16] = biological target: RET^M918T (Homo sapiens, UniProt P07949, M918T); assay: Cell-based RET inhibition, oncogenic RET M918T
Sequence of RET^M918T (P07949 29-1114 M918T): as the sequence (P07949 29-1114) above, with M890T counted along it

[17] = biological target: T1, VEGFR2; assay: VEGFA-induced VEGFR2 phosphorylation in HUVEC cells; assay type: cell-based; settings: 1.0 nM, endogenous level
[18] = biological target: T2, RET^V804M; settings: cited from earlier work

Cn1cc(-c2ccc3c(c2)ncn3-c2ccc(CC(=O)Nc3cc(C(C)(C)C)on3)cc2)cn1 [Pz-1]
VEGFR2 phosphorylation in tumors ([1]; Ras driven tumors, 1.0 mg/kg): inhibited VEGFR2 phosphorylation | MAPK signaling in tumors ([1]; Ras tumors, 10.0 mg/kg): no effect | IC50 [2]: < 1 nM | IC50 [3]: < 1 nM | Pharmacokinetic properties [4]: highly favorable | Growth inhibition [5]: did not exert detectable growth inhibition | Phosphorylation of RET oncoproteins / clinically relevant RET mutants [6]: strongly inhibited | Formation of RET-driven tumors ([7]; 1.0 mg/kg/day per os): completely blocked; also recorded: abrogated formation of tumors | RET phosphorylation in tumor tissue ([7]; 1.0 mg/kg/day per os): blocked phosphorylation | VEGFR2 phosphorylation in tumors ([7]; RET driven tumors, 1.0 mg/kg): inhibited VEGFR2 phosphorylation; also recorded: blocked phosphorylation | MAPK and mTOR mitogenic signaling cascades in tumors ([7]; RET-driven tumors): able to inhibit | Formation of tumors induced by RET^C634Y ([7]; nu/nu mice, PO 1.0, 3.0 or 10.0 mg/kg/day): completely prevented formation of tumors | IC50 [8]: 0.5 nM | VEGFA-induced VEGFR2 phosphorylation [9]: inhibiting VEGFA-induced VEGFR2 phosphorylation | Activity against RET^V804L [10]: highly effective | Activity against RET^V804M [11]: highly effective | IC50 [12]: < 1 nM | RET inhibitory activity towards oncogenic RET^C634R [13]: increased RET inhibitory activity | Alanine transaminase (ALT) [14]: remaining within a normal range | RET^C634Y tyrosine phosphorylation [15]: efficient inhibition | Activity against RET^M918T [16]: highly effective | VEGFA-induced VEGFR2 phosphorylation [17]: inhibiting VEGFA-induced VEGFR2 phosphorylation

COc1cc2nccc(Oc3ccc(NC(=O)C4(C(=O)Nc5ccc(F)cc5)CC4)cc3)c2cc1OC [cabozantinib]
Response of RET^V804M to the drug [18]: refractory
